The target of experiment [1] is PHF20L1 TUDOR domain. As to the kind of experiment: ITC.
In experiment [2] the test system is PHF20L1 expression in MDA-MB-231 cells. Nature of the experiment: Western blotting of PHF20L1 in cells exposed to CoCl2. The class given is cell-based, human. Conditions: MDA-MB-231 cells exposed to CoCl2. Summed up: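 MDA-MB-231 cells, grown in L-15 medium with 10% FBS at 37°C without CO2, treated with CoCl2 as hypoxia mimic; lysates immunoblotted for PHF20L1 and for HIF1α as hypoxia marker.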
In general terms: In western blotting, separated proteins are transferred to a membrane and probed.

As usually defined, the Kd is the constant that tells how readily two partners part at equilibrium. A higher Kd goes with weaker binding.

The compound H3K27me2 peptide (ITC) came in with an equilibrium dissociation constant (Kd) in experiment [1] of 73.6 µM.

For `[Cl][Co][Cl]` [CoCl2, cobalt chloride], the “induction of PHF20L1 protein by hypoxia activator” value in experiment [2] is listed as “PHF20L1 was indeed induced”.

Values taken from PMC7159910 (Science Advances, 2020).
